In ChEMBL document CHEMBL1165943, “Design and synthesis of new anticancer pyrimidines with multiple-kinase inhibitory effect” (Bioorg Med Chem, 2010):

Key:
TK-10 = assay: Growth inhibition of human TK10 cells after 48 hrs by sulforhodamine B assay; assay type: functional, cell-based; details: TK-10, 48 h; for CC50: read-out: LC50 (the source's name)
Procedure, shortened: (§1)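 Cells grown in RPMI 1640 with 5% FBS and 2 mM L-glutamine, seeded at 5,000–40,000 cells/well according to doubling time. After 24 h, time-zero plates are TCA-fixed. Five concentrations (10-fold or ½log dilutions, DMSO stocks) are applied for 48 h at 37 °C, 5% CO₂. Cells are TCA-fixed, SRB-stained and read at 515 nm. IC₅₀ is taken from [(Ti−Tz)/(C−Tz)]×100 = 50.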

MOLT-4 [1] = assay: Cytotoxicity against human MOLT4 cells assessed as cell growth at 0.001 uM after 48 hrs by sulforhodamine B assay; assay type: functional; details: MOLT-4, 48 h, read-out: Activity
NCI-H322M = assay: Cytotoxicity against human NCI-H322M cells assessed as cell growth at 0.001 uM after 48 hrs by sulforhodamine B assay; assay type: functional; details: read-out: Activity
HCT-15 [2] = assay: Cytotoxicity against human HCT15 cells assessed as cell growth at 0.001 uM after 48 hrs by sulforhodamine B assay; assay type: functional; details: HCT-15, 48 h, read-out: Activity
SNB-75 = assay: Cytotoxicity against human SNB75 cells assessed as cell growth at 0.001 uM after 48 hrs by sulforhodamine B assay; assay type: functional; details: SNB-75, 48 h, read-out: Activity
M14 = assay: Cytotoxicity against human M14 cells assessed as cell growth at 0.001 uM after 48 hrs by sulforhodamine B assay; assay type: functional; details: M14, 48 h, read-out: Activity
MDA-MB-435 [3] = assay: Cytotoxicity against human MDA-MB-435 cells assessed as cell growth at 0.001 uM after 48 hrs by sulforhodamine B assay; assay type: functional; details: MDA-MB-435, 48 h, read-out: Activity
MDA-MB-231 = assay: Cytotoxicity against human MDA-MB-231 cells assessed as cell growth at 0.001 uM after 48 hrs by sulforhodamine B assay; assay type: functional; details: MDA-MB-231, 48 h, read-out: Activity
T47D [4] = assay: Cytotoxicity against human T47D cells assessed as cell growth at 0.001 uM after 48 hrs by sulforhodamine B assay; assay type: functional; details: read-out: Activity
MOLT-4 [5] = assay: Cytotoxicity against human MOLT4 cells assessed as cell growth at 100 nM after 48 hrs by sulforhodamine B assay; assay type: functional; details: MOLT-4, 48 h, read-out: Activity
COLO 205 = assay: Cytotoxicity against human COLO205 cells assessed as cell growth at 100 nM after 48 hrs by sulforhodamine B assay; assay type: functional; details: COLO 205, 48 h, read-out: Activity
Procedure, shortened: (§2)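 Cells grown in RPMI 1640 with 5% FBS and 2 mM L-glutamine, seeded at 5,000–40,000 cells/well by doubling time. Time-zero plates TCA-fixed after 24 h. Five concentrations (10-fold or half-log dilutions from DMSO stock) added; 48 h at 37 °C, 5% CO2. Cold TCA fixation (final 10%, 60 min, 4 °C), 0.4% SRB stain, dye solubilized in 10 mM trizma base, A515.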

HCT-15 [6] = assay: Cytotoxicity against human HCT15 cells assessed as cell growth at 100 nM after 48 hrs by sulforhodamine B assay; assay type: functional; details: HCT-15, 48 h, read-out: Activity
CAKI-1 = assay: Cytotoxicity against human Caki1 cells assessed as cell growth at 100 nM after 48 hrs by sulforhodamine B assay; assay type: functional; details: CAKI-1, 48 h, read-out: Activity
HL-60(TB) = assay: Cytotoxicity against human HL-60(TB) cells assessed as cell growth at 0.01 uM after 48 hrs by sulforhodamine B assay; assay type: functional; details: HL-60, 48 h, read-out: Activity
Procedure, shortened: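 Five-concentration HL-60(TB) test in RPMI 1640 with 5% FBS and 2 mM L-glutamine. Cells are plated at 5,000–40,000/well and a TCA-fixed time-zero plate is read at drug addition after 24 h. Drug is dissolved in DMSO and given as five 10-fold or ½log dilutions for 48 h at 37 °C, 5% CO2. Settled cells are fixed with TCA, stained with SRB and read at 515 nm.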

SF-539 = assay: Cytotoxicity against human SF539 cells assessed as cell growth at 10 uM after 48 hrs by sulforhodamine B assay; assay type: functional; details: SF-539, 48 h, read-out: Activity
LOX IMVI = assay: Cytotoxicity against human LOXIMVI cells assessed as cell growth at 10 uM after 48 hrs by sulforhodamine B assay; assay type: functional; details: read-out: Activity
U-251 = assay: Cytotoxicity against human U251 cells assessed as cell growth at 0.01 uM after 48 hrs by sulforhodamine B assay; assay type: functional; details: U-251, 48 h, read-out: Activity
MDA-MB-435 [7] = assay: Cytotoxicity against human MDA-MB-435 cells assessed as cell growth at 0.01 uM after 48 hrs by sulforhodamine B assay; assay type: functional; details: MDA-MB-435, 48 h, read-out: Activity
BT-549 = assay: Cytotoxicity against human BT549 cells assessed as cell growth at 100 nM after 48 hrs by sulforhodamine B assay; assay type: functional; details: BT-549, 48 h, read-out: Activity; procedure, shortened: as §2
T47D [8] = assay: Cytotoxicity against human T47D cells assessed as cell growth at 100 nM after 48 hrs by sulforhodamine B assay; assay type: functional; details: read-out: Activity
A549 = assay: Cytotoxicity against human A549 cells assessed as cell growth at 1 uM after 48 hrs by sulforhodamine B assay; assay type: functional; details: A549, 48 h, read-out: Activity; procedure, shortened: as §2
HT-29 = assay: Cytotoxicity against human HT-29 cells assessed as cell growth at 1 uM after 48 hrs by sulforhodamine B assay; assay type: functional; details: HT-29, 48 h, read-out: Activity
SW-620 = assay: Cytotoxicity against human SW620 cells assessed as cell growth at 1 uM after 48 hrs by sulforhodamine B assay; assay type: functional; details: SW-620, 48 h, read-out: Activity
SF-295 = assay: Cytotoxicity against human SF295 cells assessed as cell growth at 1 uM after 48 hrs by sulforhodamine B assay; assay type: functional; details: SF-295, 48 h, read-out: Activity
SK-MEL-5 = assay: Cytotoxicity against human SK-MEL-5 cells assessed as cell growth at 0.01 uM after 48 hrs by sulforhodamine B assay; assay type: functional; details: SK-MEL-5, 48 h, read-out: Activity
UACC-62 = assay: Cytotoxicity against human UACC62 cells assessed as cell growth at 0.01 uM after 48 hrs by sulforhodamine B assay; assay type: functional; details: UACC-62, 48 h, read-out: Activity
UO-31 = assay: Cytotoxicity against human UO31 cells assessed as cell growth at 0.01 uM after 48 hrs by sulforhodamine B assay; assay type: functional; details: UO-31, 48 h, read-out: Activity
MDA-MB-435 [9] = assay: Cytotoxicity against human MDA-MB-435 cells assessed as cell growth at 1 uM after 48 hrs by sulforhodamine B assay; assay type: functional; details: MDA-MB-435, 48 h, read-out: Activity
HOP-62 = assay: Growth inhibition of human HOP62 cells after 48 hrs by sulforhodamine B assay; assay type: functional, cell-based; details: HOP-62, 48 h; for CC50: read-out: LC50 (the source's name); procedure, shortened: as §1
HCT-15 [10] = assay: Growth inhibition of human HCT15 cells after 48 hrs by sulforhodamine B assay; assay type: functional, cell-based; details: HCT-15, 48 h; for CC50: read-out: LC50 (the source's name); procedure, shortened: as §1

Row | SMILES | GI50 (TK-10) | IC50 (TK-10) | TGI (TK-10) | CC50 (TK-10) | growth at 0.001 µM (MOLT-4 [1]) | growth at 0.001 µM (NCI-H322M) | growth at 0.001 µM (HCT-15 [2]) | growth at 0.001 µM (SNB-75) | growth at 0.001 µM (M14) | growth at 0.001 µM (MDA-MB-435 [3]) | growth at 0.001 µM (MDA-MB-231) | growth at 0.001 µM (T47D [4]) | growth at 0.1 µM (MOLT-4 [5]) | growth at 0.1 µM (COLO 205) | growth at 0.1 µM (HCT-15 [6]) | growth at 0.1 µM (CAKI-1) | growth at 0.01 µM (HL-60(TB)) | growth at 10 µM (SF-539) | growth at 10 µM (LOX IMVI) | growth at 0.01 µM (U-251) | further results
1 | CC(=O)Nc1cccc(-c2ccc(-c3ccnc(NC(=O)Nc4cc(C(F)(F)F)cc(C(F)(F)F)c4)n3)cn2)c1.Cl | 16.8 µM | 16.8 µM | 39.8 µM | 94.1 µM | 95% | 91% | 96% | 57% | 94% | 97% | 102% | 89% | 69% | 96% | 90% | 64% | 90% | -98% | 4% | 90% | growth at 0.01 µM (MDA-MB-435 [7]): 97%; growth at 0.1 µM (BT-549): 87%; growth at 0.1 µM (T47D [8]): 42%; growth at 1 µM (A549): 10%; growth at 1 µM (HT-29): -6%; growth at 1 µM (SW-620): -33%; growth at 1 µM (SF-295): -15%; growth at 0.01 µM (SK-MEL-5): 91%; growth at 0.01 µM (UACC-62): 92%; growth at 0.01 µM (UO-31): 87%; growth at 1 µM (MDA-MB-435 [9]): -18%; GI50 (HOP-62): 4.88 µM; IC50 (HOP-62): 4.88 µM; TGI (HOP-62): 26.8 µM; CC50 (HOP-62): > 100 µM; GI50 (HCT-15 [10]): 3.62 µM; IC50 (HCT-15 [10]): 3.62 µM; TGI (HCT-15 [10]): 15 µM; CC50 (HCT-15 [10]): 45.1 µM
2 | CC(=O)c1ccccc1-c1ccc(-c2ccnc(NC(=O)Nc3cc(N4CCOCC4)cc(C(F)(F)F)c3)n2)cn1 | > 100 µM | 5.46 µM | > 100 µM | > 100 µM | 94% | 101% | 98% | 88% | 94% | 98% | 101% | 106% | 75% | 107% | 92% | 84% | 87% | 56% | 93% | 98% | growth at 0.01 µM (MDA-MB-435 [7]): 95%; growth at 0.1 µM (BT-549): 74%; growth at 0.1 µM (T47D [8]): 8.3%; growth at 1 µM (A549): 82%; growth at 1 µM (HT-29): 76%; growth at 1 µM (SW-620): 84%; growth at 1 µM (SF-295): 48%; growth at 0.01 µM (SK-MEL-5): 99%; growth at 0.01 µM (UACC-62): 94%; growth at 0.01 µM (UO-31): 91%; growth at 1 µM (MDA-MB-435 [9]): 71%; GI50 (HOP-62): > 100 µM; IC50 (HOP-62): 4.29 µM; TGI (HOP-62): > 100 µM; CC50 (HOP-62): > 100 µM; GI50 (HCT-15 [10]): > 100 µM; IC50 (HCT-15 [10]): > 100 µM; TGI (HCT-15 [10]): > 100 µM; CC50 (HCT-15 [10]): > 100 µM
